Measurements reported in the M2OR odorant receptor database.

Experiments:
Settings in all cases: stereoisomer not certain
OR3A3 T48I L132F = system: T1, OR3A3 T48I L132F
T1 sequence (whole entry): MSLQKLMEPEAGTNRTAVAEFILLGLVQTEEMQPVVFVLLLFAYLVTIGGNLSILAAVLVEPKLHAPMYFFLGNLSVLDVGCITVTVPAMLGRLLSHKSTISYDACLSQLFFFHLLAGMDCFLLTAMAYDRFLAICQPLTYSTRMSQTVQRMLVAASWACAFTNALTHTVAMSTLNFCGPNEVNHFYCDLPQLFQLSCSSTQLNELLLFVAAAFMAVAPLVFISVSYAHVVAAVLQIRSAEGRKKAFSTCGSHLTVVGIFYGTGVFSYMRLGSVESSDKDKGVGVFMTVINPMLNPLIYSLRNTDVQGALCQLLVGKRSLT
Procedure, shortened: (§1)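 Transient luciferase assays in mammalian cell lines were common, though methods varied by source. The values come from published papers and their supplementary material, with extra details from the original authors when needed. Responsive refers to a measured signal the original authors judged statistically different from baseline, and non-responsive (inactive) to the remainder.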

OR4A15 (Homo sapiens) = OR4A15 (Homo sapiens) (UniProt Q8NGL6)
Procedure, shortened: as §1

OR4A16 (Homo sapiens) = target: T2, OR4A16 (Homo sapiens) (UniProt Q8NH70)
T2 sequence (whole entry): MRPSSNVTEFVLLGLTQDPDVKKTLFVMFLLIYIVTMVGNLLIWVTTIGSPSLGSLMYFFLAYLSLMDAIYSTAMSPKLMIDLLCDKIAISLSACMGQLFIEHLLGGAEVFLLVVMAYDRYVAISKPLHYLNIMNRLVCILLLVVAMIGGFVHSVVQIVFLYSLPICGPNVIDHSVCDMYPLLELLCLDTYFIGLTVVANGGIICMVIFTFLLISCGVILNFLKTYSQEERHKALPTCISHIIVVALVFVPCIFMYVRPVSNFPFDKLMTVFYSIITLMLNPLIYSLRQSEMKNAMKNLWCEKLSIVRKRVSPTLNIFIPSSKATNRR
Procedure, shortened: as §1

OR4A47 (Homo sapiens) = target: T3, OR4A47 (Homo sapiens) (UniProt Q6IF82)
T3 sequence (whole entry): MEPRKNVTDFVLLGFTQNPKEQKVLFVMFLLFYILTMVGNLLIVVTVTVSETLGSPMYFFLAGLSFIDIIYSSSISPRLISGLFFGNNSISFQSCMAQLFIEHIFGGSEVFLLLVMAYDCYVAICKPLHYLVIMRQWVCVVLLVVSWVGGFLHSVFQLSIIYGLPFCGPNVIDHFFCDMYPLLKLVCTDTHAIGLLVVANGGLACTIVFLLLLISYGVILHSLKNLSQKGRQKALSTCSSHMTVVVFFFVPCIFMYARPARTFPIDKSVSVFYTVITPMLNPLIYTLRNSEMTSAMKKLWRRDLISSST
Procedure, shortened: as §1

OR4A5 (Homo sapiens) = target: T4, OR4A5 (Homo sapiens) (UniProt Q8NH83)
T4 sequence (whole entry): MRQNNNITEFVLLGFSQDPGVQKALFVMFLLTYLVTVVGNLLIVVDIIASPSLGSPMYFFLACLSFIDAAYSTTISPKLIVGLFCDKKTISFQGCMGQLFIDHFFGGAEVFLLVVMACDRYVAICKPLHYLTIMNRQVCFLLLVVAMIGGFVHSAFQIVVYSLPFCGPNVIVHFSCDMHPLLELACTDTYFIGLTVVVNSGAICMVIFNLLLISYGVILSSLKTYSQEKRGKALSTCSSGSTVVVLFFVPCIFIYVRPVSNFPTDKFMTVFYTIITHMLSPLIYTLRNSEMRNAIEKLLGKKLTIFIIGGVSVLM
Procedure, shortened: as §1

OR4B1 (Homo sapiens) = target: T5, OR4B1 (Homo sapiens) (UniProt Q8NGF8)
T5 sequence (whole entry): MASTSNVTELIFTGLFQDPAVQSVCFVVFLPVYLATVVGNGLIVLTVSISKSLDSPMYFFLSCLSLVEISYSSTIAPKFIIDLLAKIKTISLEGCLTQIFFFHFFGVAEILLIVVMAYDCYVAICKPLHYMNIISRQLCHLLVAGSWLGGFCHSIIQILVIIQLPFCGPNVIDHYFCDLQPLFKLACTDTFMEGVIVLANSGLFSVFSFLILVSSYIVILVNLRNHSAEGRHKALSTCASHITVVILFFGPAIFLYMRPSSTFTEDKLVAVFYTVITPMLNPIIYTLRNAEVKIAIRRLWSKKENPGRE
Procedure, shortened: as §1

OR4C11 (Homo sapiens) = target: T6, OR4C11 (Homo sapiens) (UniProt Q6IEV9)
T6 sequence (whole entry): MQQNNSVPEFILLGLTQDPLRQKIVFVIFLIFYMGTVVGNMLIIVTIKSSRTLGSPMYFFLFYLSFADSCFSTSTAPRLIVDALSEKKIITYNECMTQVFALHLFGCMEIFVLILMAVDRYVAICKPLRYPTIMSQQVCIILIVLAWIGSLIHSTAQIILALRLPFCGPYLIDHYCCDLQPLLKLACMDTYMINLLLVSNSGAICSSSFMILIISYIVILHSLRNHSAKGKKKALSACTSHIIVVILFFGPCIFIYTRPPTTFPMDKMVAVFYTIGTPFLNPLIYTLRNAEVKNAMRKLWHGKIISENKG
Procedure, shortened: as §1

OR4C12 (Homo sapiens) = OR4C12 (Homo sapiens) (UniProt Q96R67)
Procedure, shortened: as §1

OR4C13 (Homo sapiens) = OR4C13 (Homo sapiens) (UniProt Q8NGP0)
Procedure, shortened: as §1

OR4C16 (Homo sapiens) = target: T7, OR4C16 (Homo sapiens) (UniProt Q8NGL9)
T7 sequence (whole entry): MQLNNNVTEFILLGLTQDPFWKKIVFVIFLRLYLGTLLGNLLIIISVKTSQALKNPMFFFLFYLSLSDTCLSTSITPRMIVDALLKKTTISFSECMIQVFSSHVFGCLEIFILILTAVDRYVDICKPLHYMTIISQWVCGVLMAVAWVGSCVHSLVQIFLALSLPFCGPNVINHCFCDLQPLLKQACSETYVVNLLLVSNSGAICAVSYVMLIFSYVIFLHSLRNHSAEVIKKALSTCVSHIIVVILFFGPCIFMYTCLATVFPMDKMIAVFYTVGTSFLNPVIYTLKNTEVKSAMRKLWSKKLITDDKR
Procedure, shortened: as §1

OR4C3 = system: OR4C3
Procedure, shortened: as §1

OR4C45 (Homo sapiens) [1] = target: OR4C45 (Homo sapiens) (UniProt A6NMZ5)
Procedure, shortened: as §1
Target sequence in this assay (A6NMZ5 whole entry): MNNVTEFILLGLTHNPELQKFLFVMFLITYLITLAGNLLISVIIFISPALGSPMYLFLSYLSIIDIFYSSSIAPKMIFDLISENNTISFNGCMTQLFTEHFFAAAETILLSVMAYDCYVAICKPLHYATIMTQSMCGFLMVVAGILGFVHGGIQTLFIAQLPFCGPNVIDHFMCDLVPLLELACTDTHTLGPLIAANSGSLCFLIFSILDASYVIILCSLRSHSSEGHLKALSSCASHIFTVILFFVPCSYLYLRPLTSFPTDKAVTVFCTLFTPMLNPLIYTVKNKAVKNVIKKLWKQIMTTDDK

OR4C46 (Homo sapiens) = OR4C46 (Homo sapiens) (UniProt A6NHA9)
Procedure, shortened: as §1

OR4C5 (Homo sapiens) = OR4C5 (Homo sapiens) (UniProt Q8NGB2)
Procedure, shortened: as §1

OR4C6 (Homo sapiens) = OR4C6 (Homo sapiens) (UniProt Q8NH72)
Procedure, shortened: as §1

OR3A4P (Homo sapiens) = target: T8, OR3A4P (Homo sapiens) (UniProt P47883)
T8 sequence (whole entry): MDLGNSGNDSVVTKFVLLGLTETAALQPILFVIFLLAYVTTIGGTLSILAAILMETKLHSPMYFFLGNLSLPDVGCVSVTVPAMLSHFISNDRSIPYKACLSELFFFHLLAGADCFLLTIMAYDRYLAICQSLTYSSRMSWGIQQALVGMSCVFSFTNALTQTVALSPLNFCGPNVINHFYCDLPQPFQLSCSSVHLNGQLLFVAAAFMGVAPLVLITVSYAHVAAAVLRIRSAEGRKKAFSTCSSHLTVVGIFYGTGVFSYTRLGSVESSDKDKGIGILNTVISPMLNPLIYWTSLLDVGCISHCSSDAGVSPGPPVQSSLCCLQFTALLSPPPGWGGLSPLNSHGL
Procedure, shortened: as §1

OR4C15 (Homo sapiens) = OR4C15 (Homo sapiens) (UniProt Q8NGM1)
Procedure, shortened: as §1

OR4C3 (Homo sapiens) = OR4C3 (Homo sapiens) (UniProt Q8NH37)
Procedure, shortened: as §1

OR4C45 (Homo sapiens) [2] = target: T9, OR4C45 (Homo sapiens) (UniProt A6NMZ5); remark: listed apart in the source
T9 sequence (whole entry): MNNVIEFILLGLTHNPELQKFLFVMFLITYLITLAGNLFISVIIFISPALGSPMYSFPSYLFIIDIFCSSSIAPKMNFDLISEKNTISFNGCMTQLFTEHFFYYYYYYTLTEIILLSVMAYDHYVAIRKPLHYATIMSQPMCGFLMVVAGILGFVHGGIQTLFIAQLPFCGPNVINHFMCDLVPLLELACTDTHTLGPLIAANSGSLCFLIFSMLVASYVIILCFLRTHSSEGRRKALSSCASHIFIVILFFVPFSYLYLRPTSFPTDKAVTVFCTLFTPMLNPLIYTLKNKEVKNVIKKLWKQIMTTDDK
Procedure, shortened: as §1

OR4A8 (Homo sapiens) = OR4A8 (Homo sapiens) (UniProt P0C604)
Procedure, shortened: as §1

Measured: odorant receptor agonist call

Sequence of OR4C5 (Homo sapiens) (Q8NGB2 whole entry): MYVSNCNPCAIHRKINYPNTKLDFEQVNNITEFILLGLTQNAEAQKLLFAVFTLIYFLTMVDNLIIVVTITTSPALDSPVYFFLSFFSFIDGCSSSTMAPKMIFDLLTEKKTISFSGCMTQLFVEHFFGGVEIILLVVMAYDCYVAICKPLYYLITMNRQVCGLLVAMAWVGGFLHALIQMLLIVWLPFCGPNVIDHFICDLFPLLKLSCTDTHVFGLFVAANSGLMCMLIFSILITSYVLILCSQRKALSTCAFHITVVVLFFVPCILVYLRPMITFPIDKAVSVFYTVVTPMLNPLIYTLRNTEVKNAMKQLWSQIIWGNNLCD
Sequence of OR4C13 (Homo sapiens) (Q8NGP0 whole entry): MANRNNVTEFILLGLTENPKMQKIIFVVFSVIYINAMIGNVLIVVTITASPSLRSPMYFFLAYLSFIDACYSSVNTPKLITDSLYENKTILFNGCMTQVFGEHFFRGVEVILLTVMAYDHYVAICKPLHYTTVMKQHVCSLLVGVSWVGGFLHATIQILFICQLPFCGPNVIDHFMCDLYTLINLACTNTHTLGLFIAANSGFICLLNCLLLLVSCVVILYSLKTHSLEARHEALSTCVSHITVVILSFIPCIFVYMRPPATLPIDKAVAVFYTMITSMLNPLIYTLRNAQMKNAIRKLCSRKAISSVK
Sequence of OR4C12 (Homo sapiens) (Q96R67 whole entry): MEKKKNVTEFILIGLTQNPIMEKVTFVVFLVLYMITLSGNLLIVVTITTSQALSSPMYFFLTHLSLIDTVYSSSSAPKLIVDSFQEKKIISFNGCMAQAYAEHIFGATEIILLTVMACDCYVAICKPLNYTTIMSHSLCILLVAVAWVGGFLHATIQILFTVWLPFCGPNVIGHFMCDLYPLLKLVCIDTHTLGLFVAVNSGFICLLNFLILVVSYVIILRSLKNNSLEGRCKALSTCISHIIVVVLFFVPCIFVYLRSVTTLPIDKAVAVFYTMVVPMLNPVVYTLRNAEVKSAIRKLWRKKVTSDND
Sequence of OR4C46 (Homo sapiens) (A6NHA9 whole entry): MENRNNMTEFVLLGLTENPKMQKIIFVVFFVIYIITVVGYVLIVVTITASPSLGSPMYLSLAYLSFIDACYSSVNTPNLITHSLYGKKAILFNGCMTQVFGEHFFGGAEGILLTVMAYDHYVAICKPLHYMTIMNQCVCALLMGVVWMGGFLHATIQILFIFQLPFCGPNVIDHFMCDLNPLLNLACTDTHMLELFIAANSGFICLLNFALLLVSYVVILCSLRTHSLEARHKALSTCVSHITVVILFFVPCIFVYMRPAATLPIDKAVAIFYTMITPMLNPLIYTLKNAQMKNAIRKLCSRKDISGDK
Sequence of OR4A15 (Homo sapiens) (Q8NGL6 whole entry): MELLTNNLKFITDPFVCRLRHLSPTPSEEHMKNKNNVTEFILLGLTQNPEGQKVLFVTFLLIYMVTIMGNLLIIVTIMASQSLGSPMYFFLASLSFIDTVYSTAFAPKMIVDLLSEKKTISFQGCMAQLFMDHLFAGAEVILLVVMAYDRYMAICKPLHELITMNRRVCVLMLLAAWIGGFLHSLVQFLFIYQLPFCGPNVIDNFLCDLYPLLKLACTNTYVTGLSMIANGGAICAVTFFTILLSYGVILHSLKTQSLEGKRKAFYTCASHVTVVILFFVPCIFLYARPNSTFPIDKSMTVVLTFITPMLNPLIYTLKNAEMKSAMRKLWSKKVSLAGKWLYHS
Sequence of OR4C6 (Homo sapiens) (Q8NH72 whole entry): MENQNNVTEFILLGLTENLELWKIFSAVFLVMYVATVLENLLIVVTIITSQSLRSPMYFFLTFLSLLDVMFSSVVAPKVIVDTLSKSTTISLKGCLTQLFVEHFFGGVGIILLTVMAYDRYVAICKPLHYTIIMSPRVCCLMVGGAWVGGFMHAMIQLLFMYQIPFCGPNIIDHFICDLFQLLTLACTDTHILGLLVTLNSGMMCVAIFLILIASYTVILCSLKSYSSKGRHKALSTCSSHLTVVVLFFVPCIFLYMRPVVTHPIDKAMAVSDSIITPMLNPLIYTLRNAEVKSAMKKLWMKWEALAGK
Sequence of OR4C15 (Homo sapiens) (Q8NGM1 whole entry): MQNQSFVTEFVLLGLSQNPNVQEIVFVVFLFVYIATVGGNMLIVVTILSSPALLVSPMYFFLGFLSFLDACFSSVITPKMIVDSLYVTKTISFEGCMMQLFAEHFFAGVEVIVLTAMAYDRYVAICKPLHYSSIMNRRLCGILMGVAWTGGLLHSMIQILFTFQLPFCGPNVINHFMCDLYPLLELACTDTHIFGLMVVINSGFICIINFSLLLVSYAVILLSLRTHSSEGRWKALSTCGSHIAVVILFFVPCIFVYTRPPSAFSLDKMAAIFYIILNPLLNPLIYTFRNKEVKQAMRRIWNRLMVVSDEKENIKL
Sequence of OR4C3 (as listed by the source): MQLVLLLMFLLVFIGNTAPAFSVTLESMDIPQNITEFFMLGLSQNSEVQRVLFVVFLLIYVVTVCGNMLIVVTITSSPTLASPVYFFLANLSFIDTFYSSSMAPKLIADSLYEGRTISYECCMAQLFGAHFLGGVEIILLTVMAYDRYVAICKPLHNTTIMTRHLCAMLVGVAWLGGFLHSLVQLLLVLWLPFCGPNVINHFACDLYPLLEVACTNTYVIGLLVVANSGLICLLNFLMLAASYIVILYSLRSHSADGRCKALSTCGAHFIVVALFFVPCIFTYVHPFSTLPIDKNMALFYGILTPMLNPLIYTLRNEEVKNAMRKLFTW
Sequence of OR4C3 (Homo sapiens) (Q8NH37 whole entry): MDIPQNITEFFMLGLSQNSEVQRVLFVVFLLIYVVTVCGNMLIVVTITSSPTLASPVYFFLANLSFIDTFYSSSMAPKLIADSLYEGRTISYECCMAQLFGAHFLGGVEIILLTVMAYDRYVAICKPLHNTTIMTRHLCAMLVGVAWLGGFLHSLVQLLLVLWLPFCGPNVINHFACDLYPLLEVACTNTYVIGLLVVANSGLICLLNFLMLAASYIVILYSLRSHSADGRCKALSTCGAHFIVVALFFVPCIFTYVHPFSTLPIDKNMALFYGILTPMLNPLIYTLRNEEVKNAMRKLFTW
Sequence of OR4A8 (Homo sapiens) (P0C604 whole entry): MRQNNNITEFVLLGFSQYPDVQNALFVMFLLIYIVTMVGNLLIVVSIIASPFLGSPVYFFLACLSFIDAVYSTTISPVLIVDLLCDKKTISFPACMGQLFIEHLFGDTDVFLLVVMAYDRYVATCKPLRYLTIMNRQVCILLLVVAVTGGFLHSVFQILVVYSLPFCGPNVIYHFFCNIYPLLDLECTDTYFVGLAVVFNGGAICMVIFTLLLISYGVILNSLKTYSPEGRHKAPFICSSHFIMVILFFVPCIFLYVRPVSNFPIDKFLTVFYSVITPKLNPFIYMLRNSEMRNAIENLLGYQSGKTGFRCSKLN

CCCC(S)CCOC(C)=O (configuration not stated)
inactive: OR3A3 T48I L132F | OR4A15 (Homo sapiens) | OR4A16 (Homo sapiens) | OR4A47 (Homo sapiens) | OR4A5 (Homo sapiens) | OR4B1 (Homo sapiens) | OR4C11 (Homo sapiens) | OR4C12 (Homo sapiens) | OR4C13 (Homo sapiens) | OR4C16 (Homo sapiens) | OR4C3 | OR4C45 (Homo sapiens) [1] | OR4C46 (Homo sapiens) | OR4C5 (Homo sapiens) | OR4C6 (Homo sapiens)

CCCCC(S)C(C)CO (configuration not stated)
inactive: OR3A4P (Homo sapiens) | OR4A15 (Homo sapiens) | OR4A16 (Homo sapiens) | OR4A47 (Homo sapiens) | OR4A5 (Homo sapiens) | OR4B1 (Homo sapiens) | OR4C11 (Homo sapiens) | OR4C12 (Homo sapiens) | OR4C13 (Homo sapiens) | OR4C15 (Homo sapiens) | OR4C16 (Homo sapiens) | OR4C3 (Homo sapiens) | OR4C45 (Homo sapiens) [2] | OR4C46 (Homo sapiens) | OR4C5 (Homo sapiens) | OR4C6 (Homo sapiens)

Cc1cnc(C)c(C)n1
inactive: OR3A3 T48I L132F | OR4A15 (Homo sapiens) | OR4A16 (Homo sapiens) | OR4A47 (Homo sapiens) | OR4A5 (Homo sapiens) | OR4B1 (Homo sapiens) | OR4C11 (Homo sapiens) | OR4C12 (Homo sapiens) | OR4C13 (Homo sapiens) | OR4C16 (Homo sapiens) | OR4C3 | OR4C45 (Homo sapiens) [1] | OR4C46 (Homo sapiens) | OR4C5 (Homo sapiens) | OR4C6 (Homo sapiens)

CC(=O)c1c(C)c([N+](=O)[O-])c(C(C)(C)C)c([N+](=O)[O-])c1C
inactive: OR4A15 (Homo sapiens) | OR4A16 (Homo sapiens) | OR4A47 (Homo sapiens) | OR4A5 (Homo sapiens) | OR4A8 (Homo sapiens) | OR4B1 (Homo sapiens) | OR4C11 (Homo sapiens) | OR4C12 (Homo sapiens) | OR4C13 (Homo sapiens) | OR4C15 (Homo sapiens) | OR4C16 (Homo sapiens) | OR4C3 (Homo sapiens) | OR4C45 (Homo sapiens) [2] | OR4C46 (Homo sapiens) | OR4C5 (Homo sapiens) | OR4C6 (Homo sapiens)
